Assay results published in ChEMBL document CHEMBL5678818, “Discovery of potent SOS1 inhibitors that block RAS activation via disruption of the RAS-SOS1 interaction” (Proc Natl Acad Sci U S A, 2019).

Tests used:
[1] = molecular target: T1, Dual specificity mitogen-activated protein kinase kinase 6 (Homo sapiens) (UniProt P52564); experiment: Inhibition of MEK6 (unknown origin) assessed as residual activity at 1000 nM by KINOMEscan analysis relative to control
T1 sequence (whole entry): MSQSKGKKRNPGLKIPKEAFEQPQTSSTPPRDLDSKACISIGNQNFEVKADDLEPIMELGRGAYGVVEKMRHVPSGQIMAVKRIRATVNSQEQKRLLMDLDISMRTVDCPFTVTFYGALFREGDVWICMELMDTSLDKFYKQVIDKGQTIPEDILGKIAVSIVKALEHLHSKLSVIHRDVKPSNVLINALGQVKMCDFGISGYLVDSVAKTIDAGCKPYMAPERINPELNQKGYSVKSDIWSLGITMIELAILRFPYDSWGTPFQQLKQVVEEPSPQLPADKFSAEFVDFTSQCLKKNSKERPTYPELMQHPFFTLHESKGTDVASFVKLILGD

[2] = molecular target: Ribosomal protein S6 kinase alpha-2 (Homo sapiens) (UniProt Q15349); experiment: Inhibition of C-terminal RSK3 […] domain 2 (unknown origin) assessed as residual activity at 1000 nM by KINOMEscan analysis relative to control
Chain of Ribosomal protein S6 kinase alpha-2 (Homo sapiens) (Q15349 whole entry): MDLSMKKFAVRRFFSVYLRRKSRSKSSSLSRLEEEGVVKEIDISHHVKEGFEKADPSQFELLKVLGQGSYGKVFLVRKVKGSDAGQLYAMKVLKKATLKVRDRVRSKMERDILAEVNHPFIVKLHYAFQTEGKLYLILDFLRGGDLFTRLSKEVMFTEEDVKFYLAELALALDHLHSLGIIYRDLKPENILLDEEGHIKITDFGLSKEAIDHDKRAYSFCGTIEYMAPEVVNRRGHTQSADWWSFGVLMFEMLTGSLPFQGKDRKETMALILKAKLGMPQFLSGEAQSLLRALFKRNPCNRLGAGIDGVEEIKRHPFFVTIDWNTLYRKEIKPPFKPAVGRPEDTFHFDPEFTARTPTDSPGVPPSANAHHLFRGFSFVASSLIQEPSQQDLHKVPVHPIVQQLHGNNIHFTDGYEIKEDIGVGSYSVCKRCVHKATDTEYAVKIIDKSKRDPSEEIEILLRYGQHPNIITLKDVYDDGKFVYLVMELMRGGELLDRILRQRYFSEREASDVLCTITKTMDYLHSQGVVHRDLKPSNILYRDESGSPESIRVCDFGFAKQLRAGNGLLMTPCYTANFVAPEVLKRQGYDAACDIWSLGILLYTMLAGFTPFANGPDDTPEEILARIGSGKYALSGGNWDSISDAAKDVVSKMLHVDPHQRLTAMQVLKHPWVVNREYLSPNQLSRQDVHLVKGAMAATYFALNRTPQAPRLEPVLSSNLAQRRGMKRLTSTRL

[3] = molecular target: T2, MAP/microtubule affinity-regulating kinase 4 (Homo sapiens) (UniProt Q96L34); experiment: Inhibition of MARK4 (unknown origin) assessed as residual activity at 1000 nM by KINOMEscan analysis relative to control
T2 sequence (whole entry): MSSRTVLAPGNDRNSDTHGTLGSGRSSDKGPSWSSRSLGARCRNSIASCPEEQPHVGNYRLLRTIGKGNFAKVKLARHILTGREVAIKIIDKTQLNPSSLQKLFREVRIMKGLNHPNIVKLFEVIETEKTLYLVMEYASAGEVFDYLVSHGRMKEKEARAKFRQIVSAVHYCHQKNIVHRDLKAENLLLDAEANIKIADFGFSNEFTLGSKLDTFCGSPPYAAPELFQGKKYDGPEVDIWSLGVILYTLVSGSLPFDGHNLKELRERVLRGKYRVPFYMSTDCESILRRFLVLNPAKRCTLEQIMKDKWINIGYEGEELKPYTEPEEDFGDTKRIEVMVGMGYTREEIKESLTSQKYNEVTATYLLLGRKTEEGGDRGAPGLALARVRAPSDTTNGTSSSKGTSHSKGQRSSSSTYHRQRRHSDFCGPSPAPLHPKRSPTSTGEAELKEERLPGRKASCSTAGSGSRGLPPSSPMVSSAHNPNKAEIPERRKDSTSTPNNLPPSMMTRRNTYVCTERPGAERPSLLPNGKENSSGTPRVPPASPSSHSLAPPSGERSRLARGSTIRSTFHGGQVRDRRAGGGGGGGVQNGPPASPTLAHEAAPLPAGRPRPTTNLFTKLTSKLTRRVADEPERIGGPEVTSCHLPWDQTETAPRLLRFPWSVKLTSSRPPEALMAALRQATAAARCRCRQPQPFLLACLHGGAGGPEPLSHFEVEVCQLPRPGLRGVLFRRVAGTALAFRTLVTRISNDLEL

[4] = molecular target: T3, Mitogen-activated protein kinase kinase kinase 7 (Homo sapiens) (UniProt O43318); experiment: Inhibition of TAK1 (unknown origin) assessed as residual activity at 1000 nM by KINOMEscan analysis relative to control
T3 sequence (whole entry): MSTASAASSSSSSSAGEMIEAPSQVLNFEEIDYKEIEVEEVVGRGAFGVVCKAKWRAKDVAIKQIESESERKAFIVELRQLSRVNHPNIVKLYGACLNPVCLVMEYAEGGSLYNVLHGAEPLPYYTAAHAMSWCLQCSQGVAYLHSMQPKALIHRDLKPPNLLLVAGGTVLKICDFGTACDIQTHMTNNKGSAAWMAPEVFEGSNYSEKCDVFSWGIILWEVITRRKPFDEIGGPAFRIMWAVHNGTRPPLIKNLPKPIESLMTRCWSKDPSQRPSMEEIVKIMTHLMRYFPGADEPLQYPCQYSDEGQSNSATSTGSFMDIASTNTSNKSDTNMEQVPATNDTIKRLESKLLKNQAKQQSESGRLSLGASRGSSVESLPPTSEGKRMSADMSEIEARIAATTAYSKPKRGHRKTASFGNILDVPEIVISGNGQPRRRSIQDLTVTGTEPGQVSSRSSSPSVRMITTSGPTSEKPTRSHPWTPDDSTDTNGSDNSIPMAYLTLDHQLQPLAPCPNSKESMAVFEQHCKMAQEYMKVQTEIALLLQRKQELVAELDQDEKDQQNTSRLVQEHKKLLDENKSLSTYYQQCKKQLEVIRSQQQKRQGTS

[5] = molecular target: T4, Dual specificity mitogen-activated protein kinase kinase 5 (Homo sapiens) (UniProt Q13163); experiment: Inhibition of MEK5 (unknown origin) assessed as residual activity at 1000 nM by KINOMEscan analysis relative to control
T4 sequence (whole entry): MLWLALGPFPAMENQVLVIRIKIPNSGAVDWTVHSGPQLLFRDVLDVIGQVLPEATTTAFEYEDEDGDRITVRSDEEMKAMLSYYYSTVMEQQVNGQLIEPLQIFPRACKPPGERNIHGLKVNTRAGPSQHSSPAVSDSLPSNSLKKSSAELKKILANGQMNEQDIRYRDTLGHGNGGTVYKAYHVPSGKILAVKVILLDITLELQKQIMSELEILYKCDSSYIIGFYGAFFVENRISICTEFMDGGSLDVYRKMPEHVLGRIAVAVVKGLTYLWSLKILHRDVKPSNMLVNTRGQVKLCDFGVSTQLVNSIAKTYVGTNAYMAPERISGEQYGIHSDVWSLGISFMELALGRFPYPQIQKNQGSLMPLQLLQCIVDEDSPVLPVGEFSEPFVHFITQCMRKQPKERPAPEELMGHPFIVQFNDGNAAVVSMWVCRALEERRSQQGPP

NCI-H358 = experiment: Antiproliferative activity against human NCI-H358 cells assessed as inhibition of cell viability incubated for 72 hrs by Cell Titer Glo assay; assay type: functional, cell-based; conditions: NCI-H358, 72 h
How it was run: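 NCI-H358 cells (KRAS G12C mutant) were sourced from ATCC.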

Compound | Activity [1] | Activity [2] | Activity [3] | Activity [4] | Activity [5] | IC50 (NCI-H358)
COc1cc2nc(C)nc(N[C@H](C)c3cccc(-c4cn[nH]c4)c3)c2cc1OC | 91% | 67% | 88% | 100% | 61% | 13.6 µM
CNCc1ccccc1-c1csc([C@@H](C)Nc2nc(C)nc3cc(OC)c(OC)cc23)c1 [BAY-293] | – | – | – | – | – | 3.48 µM
COc1cc2ncnc(N[C@H](C)c3cccc4ccccc34)c2cc1OC | 100% | 96% | 66% | 85% | 89% | –
